In ChEMBL document CHEMBL1139421, “Synthesis and elastase-inhibiting activity of 2-pyridinyl-isothiazol-3(2H)-one 1,1-dioxides” (Bioorg Med Chem, 2008) one finds IC50 and Ki data, which are given here for nine compounds.

The target in test [1] is Bile salt-activated lipase (Bos taurus) (UniProt P30122). Description: Inhibition of cholesterol esterase.
In test [2] the target is Procathepsin L (Homo sapiens, UniProt P07711). Description: Inhibition of human cathepsin L. The procedure, abridged: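 Human cathepsin L at 4 ng/ml final, 37 °C, in 100 mM sodium phosphate pH 6.0, 100 mM NaCl, 5 mM EDTA, 0.01% Brij 35. Enzyme was activated 30 min at 37 °C with 5 mM DTT. Z-Phe-Arg-pNA at 100 µM final, with 3% DMSO; read at 405 nm over 10 min, with linear regression of progress curves.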

Test [3] deals with Angiotensin-converting enzyme (Homo sapiens, UniProt P12821). Put plainly: Inhibition of human ACE. The procedure, abridged: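 Human ACE at 86.8 ng/ml final, 37 °C, in 50 mM Tris-HCl, 300 mM NaCl, pH 7.5. Enzyme was preincubated 10 min at 37 °C after dilution. FA-Phe-Gly-Gly at 3 mM final, with 3% DMSO. Absorbance decrease read at 352 nm over 20 min. IC50 from linear steady-state turnover.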

The target of test [4] is T1, Neutrophil elastase (Homo sapiens, UniProt P08246).
T1 sequence (P08246 whole entry): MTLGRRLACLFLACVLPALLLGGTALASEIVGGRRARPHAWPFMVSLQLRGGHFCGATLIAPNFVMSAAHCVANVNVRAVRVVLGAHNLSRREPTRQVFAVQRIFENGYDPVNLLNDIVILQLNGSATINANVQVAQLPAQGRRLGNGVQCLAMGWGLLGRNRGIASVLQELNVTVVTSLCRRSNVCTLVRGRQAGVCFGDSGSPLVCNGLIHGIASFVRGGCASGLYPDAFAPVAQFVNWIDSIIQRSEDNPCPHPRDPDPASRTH
Put plainly: Inhibition of human leukocyte elastase. A digest of the protocol: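 Human leukocyte elastase at 50 ng/ml final, 25 °C, in 50 mM sodium phosphate, 500 mM NaCl, pH 7.8. MeOSuc-Ala-Ala-Pro-Val-pNA at 100 µM final (1.9 Km), with 3.5% DMSO; started with enzyme. Read at 405 nm over 10 min. IC50 from linear steady-state rates: duplicate determinations at 25 and 50 µM, or five concentrations fitted nonlinearly.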

Test [5] has as its target Acetylcholinesterase (Homo sapiens, UniProt P22303). Description: Inhibition of acetylcholinesterase. The procedure, abridged:
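Acetylcholinesterase in 100 mM sodium phosphate, 100 mM NaCl, pH 7.3. Enzyme, DTNB and test compound (acetonitrile stocks, added acetonitrile) preincubated 15 min at 25 °C. Reaction started with acetylthiocholine; DTNB final 350 µM. Read at 412 nm, 25 °C. Progress curves followed 5 min and fitted by linear regression; IC50 derived from rates with and without inhibitor.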

Test [6] concerns the target T2, Cathepsin G (Homo sapiens, UniProt P08311).
T2 sequence (P08311 whole entry): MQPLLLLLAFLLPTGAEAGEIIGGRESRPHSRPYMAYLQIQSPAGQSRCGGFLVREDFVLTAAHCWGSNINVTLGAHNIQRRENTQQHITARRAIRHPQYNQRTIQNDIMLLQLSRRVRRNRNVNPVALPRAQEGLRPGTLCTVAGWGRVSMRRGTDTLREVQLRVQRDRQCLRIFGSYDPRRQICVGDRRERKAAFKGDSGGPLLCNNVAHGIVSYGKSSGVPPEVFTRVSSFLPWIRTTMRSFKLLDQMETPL
Put plainly: Inhibition of human cathepsin G. A digest of the protocol: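 Human cathepsin G at 2.5 mU/ml final, 25 °C, in 20 mM Tris-HCl, 150 mM NaCl, pH 8.4. Suc-Ala-Ala-Pro-Phe-pNA at 500 µM final, with 1.5% DMSO; started with enzyme. Read at 405 nm over 10 min. IC50 from linear steady-state rate, duplicate determinations at 12.5 µM inhibitor, IC50 = [I]/(v0/v − 1).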

Test [7] in a line: Inhibition of bovine trypsin. On the set-up: species or system Bos taurus. The procedure, abridged: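 Bovine pancreatic trypsin at 12.5 ng/ml final, 25 °C, in 20 mM Tris-HCl, 150 mM NaCl, pH 8.4. Substrate Suc-Ala-Ala-Pro-Arg-pNA at 200 µM final, with 6% DMSO. Started with enzyme; release of pNA read at 405 nm over 10 min. IC50 taken from linear steady-state turnover, duplicate determinations at inhibitor 25 and 50 µM.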

Bile salt-activated lipase (Bos taurus), sequence (P30122 whole entry, looked up): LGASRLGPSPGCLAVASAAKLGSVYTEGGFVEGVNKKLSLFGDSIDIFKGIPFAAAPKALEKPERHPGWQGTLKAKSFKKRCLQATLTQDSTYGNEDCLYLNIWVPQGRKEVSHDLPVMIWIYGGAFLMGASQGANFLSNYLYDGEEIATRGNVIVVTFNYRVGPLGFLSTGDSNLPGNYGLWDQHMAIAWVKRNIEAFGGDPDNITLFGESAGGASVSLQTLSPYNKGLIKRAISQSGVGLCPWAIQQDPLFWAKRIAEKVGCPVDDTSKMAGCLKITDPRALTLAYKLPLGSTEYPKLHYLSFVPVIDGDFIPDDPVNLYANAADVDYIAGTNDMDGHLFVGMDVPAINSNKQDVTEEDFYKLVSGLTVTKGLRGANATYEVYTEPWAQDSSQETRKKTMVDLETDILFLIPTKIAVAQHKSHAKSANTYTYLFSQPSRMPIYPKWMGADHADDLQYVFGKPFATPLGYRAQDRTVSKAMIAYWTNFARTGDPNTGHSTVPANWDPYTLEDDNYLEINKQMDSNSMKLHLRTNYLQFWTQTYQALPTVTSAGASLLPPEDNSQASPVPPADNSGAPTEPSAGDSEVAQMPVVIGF
Acetylcholinesterase, sequence (P22303 whole entry): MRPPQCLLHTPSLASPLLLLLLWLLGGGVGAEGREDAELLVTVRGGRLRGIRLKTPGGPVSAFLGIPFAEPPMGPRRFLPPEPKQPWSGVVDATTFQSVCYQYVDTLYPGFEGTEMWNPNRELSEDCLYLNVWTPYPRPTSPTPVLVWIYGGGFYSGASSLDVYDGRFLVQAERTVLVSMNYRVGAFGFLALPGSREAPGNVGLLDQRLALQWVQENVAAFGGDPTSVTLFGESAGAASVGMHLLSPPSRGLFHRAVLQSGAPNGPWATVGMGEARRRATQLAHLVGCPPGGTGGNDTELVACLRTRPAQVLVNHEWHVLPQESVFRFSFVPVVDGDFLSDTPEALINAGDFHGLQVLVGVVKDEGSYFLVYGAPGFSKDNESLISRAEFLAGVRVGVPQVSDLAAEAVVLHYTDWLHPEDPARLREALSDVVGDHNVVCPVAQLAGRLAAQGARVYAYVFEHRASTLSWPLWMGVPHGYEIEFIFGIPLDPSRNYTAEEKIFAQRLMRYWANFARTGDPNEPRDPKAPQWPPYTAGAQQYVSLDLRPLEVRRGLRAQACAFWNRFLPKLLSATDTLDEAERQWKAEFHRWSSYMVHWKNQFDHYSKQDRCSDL
Angiotensin-converting enzyme, sequence (P12821 whole entry): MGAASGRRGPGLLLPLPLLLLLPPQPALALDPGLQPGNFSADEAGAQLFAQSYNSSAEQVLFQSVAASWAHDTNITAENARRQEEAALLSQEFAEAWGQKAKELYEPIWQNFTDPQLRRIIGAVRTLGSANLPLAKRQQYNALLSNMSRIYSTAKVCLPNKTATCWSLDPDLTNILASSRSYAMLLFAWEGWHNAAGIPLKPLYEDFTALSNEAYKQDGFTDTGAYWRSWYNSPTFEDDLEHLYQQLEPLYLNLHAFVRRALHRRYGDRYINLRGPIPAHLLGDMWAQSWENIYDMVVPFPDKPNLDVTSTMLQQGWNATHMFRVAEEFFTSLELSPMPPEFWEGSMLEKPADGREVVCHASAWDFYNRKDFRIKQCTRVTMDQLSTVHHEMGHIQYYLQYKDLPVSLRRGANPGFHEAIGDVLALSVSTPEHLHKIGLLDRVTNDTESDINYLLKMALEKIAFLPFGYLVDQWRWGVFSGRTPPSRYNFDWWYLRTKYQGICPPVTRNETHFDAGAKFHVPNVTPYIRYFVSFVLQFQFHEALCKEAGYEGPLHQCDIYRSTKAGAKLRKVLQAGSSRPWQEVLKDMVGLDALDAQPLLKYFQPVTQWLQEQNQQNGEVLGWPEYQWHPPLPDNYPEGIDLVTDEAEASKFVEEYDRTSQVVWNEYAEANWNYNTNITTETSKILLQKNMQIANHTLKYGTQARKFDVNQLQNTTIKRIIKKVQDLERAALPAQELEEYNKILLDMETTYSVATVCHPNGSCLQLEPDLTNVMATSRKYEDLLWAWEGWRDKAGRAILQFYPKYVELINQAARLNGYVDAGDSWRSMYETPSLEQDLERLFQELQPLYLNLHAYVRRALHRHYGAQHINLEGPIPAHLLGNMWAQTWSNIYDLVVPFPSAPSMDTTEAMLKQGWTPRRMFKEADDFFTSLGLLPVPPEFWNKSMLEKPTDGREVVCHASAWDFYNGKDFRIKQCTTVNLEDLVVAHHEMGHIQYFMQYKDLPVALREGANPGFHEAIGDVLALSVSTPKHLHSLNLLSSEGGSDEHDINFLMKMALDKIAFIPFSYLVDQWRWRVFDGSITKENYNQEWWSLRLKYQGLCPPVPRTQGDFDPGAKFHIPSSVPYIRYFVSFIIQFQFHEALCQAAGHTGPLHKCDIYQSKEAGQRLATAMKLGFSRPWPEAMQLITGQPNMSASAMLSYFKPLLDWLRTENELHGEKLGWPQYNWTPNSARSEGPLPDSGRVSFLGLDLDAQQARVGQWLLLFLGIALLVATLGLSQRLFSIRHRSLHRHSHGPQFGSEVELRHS
Procathepsin L, sequence (P07711 whole entry): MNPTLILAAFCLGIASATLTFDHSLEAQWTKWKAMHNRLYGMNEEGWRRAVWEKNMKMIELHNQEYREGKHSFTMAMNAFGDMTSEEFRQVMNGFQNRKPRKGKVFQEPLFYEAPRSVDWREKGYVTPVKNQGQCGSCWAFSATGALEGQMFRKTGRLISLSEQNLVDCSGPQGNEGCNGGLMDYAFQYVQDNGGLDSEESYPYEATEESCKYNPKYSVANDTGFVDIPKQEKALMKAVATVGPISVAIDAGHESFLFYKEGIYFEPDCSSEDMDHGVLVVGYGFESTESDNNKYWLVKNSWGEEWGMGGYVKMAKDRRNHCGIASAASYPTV

For the compound `O=C1C2=C(CCCC2)S(=O)(=O)N1c1cccc(Cl)n1`, the IC50 in test [1], in test [2], in test [3], in test [4], in test [5] and in test [6] was above 100 µM each time. Further, the IC50 in test [7] is above 100 µM.
For `O=C1C2=C(CCCC2)S(=O)(=O)N1c1c(F)c(F)c(F)c(F)c1F`, the IC50 in test [1], in test [2], in test [3], in test [4], in test [5] and in test [6] was above 100 µM each time. This compound also registered an IC50 in test [7] above 100 µM.
Consider `O=C1C2=C(CCCC2)S(=O)(=O)N1c1ncc(F)cc1F`, for which the IC50 in test [1], in test [2], in test [3], in test [4], in test [5] and in test [6] was above 100 µM throughout. In test [7], this compound came in with an IC50 above 100 µM.
With `O=C1C2=C(CCCC2)S(=O)(=O)N1c1ccncc1.[O-][Cl+3]([O-])([O-])O`, the IC50 in test [1], in test [2], in test [3], in test [4], in test [5] and in test [6] was above 100 µM each time. Also, in test [7], the IC50 is above 100 µM.
Regarding `CC1=C(C)S(=O)(=O)N(c2c(F)c(F)nc(F)c2F)C1=O`, the IC50 in test [1], in test [2], in test [3], in test [4], in test [5] and in test [6] was above 100 µM throughout. This compound also showed an IC50 in test [7] above 100 µM.
Take `CC1=C(c2ccccc2)C(=O)N(c2c(F)c(F)nc(F)c2F)S1(=O)=O`: the IC50 in test [1] was above 100 µM; in test [2], above 100 µM; in test [3], above 100 µM; in test [4], 33 µM; in test [5], above 100 µM; in test [6], above 100 µM. In test [7], the IC50 is above 100 µM.
`O=C1C2=C(CCCC2)S(=O)(=O)N1c1cccc(Br)n1`: the 50% inhibitory concentration (IC50) in test [1], in test [2], in test [3], in test [4], in test [5] and in test [6] was above 100 µM throughout. Besides, in test [7], the IC50 was above 100 µM.
For `O=C1c2ccccc2S(=O)(=O)N1c1c(F)c(F)nc(F)c1F`, the IC50 is 11 µM in test [1]; above 100 µM in test [2]; above 100 µM in test [3]; 0.081 µM in test [4]; above 100 µM in test [5]; 3.7 µM in test [6]. This compound showed an IC50 in test [7] of 7.5 µM. In test [4], this compound displayed a Ki of 28 nM.
For `O=C1C2=C(CCCC2)S(=O)(=O)N1c1c(F)c(F)nc(F)c1F`, the concentration for half-maximal inhibition (IC50) in test [1] is above 100 µM; in test [2], above 100 µM; in test [3], above 100 µM; in test [4] it was 3.1 µM; in test [5], above 100 µM; in test [6], above 100 µM. This compound also gave an IC50 in test [7] above 100 µM.
